Active and inactive are the calls of the source. The rule behind the calls is not given here.
Legend:
[1] = biological target: Kynurenine/alpha-aminoadipate aminotransferase, mitochondrial (Rattus norvegicus, UniProt Q64602); test: Inhibition of rat recombinant KAT2 assessed as conversion of L-kynurenine into kynurenic acid after 15 to 20 hrs
Procedure, shortened: (§1)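 Human and rat KAT II enzyme assays run with 30 nM enzyme; IC50 reported as geometric mean of at least three independent determinations (some n = 1 or 2).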

[2] = biological target: T1, Kynurenine/alpha-aminoadipate aminotransferase, mitochondrial (Homo sapiens, UniProt Q8N5Z0); test: Inhibition of human recombinant KAT2 assessed as conversion of L-kynurenine into kynurenic acid after 15 to 20 hrs; procedure, shortened: as §1
Target sequence in this assay (Q8N5Z0 whole entry): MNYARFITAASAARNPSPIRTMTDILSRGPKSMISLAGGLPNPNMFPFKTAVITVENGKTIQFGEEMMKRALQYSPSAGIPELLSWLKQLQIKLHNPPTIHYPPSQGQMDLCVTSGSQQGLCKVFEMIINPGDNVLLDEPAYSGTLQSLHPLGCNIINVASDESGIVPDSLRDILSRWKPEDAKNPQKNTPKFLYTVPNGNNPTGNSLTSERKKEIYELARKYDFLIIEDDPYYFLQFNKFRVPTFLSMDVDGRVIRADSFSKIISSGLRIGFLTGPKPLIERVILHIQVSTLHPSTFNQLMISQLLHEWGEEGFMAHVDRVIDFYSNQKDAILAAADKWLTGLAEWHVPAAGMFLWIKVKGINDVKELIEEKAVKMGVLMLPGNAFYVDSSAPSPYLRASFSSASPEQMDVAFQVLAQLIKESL

[3] = biological target: T1, Kynurenine/alpha-aminoadipate aminotransferase, mitochondrial; test: Ratio of Kinact to Ki for human recombinant KAT2 using L-kynurenine as substrate
Procedure, shortened: (§2)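 Second-order rate constant kinact/Ki determined for human and rat KAT II; values are geometric or arithmetic means of at least three experiments (some n = 2).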
Target sequence in this assay (Q8N5Z0 30-425 limits assumed): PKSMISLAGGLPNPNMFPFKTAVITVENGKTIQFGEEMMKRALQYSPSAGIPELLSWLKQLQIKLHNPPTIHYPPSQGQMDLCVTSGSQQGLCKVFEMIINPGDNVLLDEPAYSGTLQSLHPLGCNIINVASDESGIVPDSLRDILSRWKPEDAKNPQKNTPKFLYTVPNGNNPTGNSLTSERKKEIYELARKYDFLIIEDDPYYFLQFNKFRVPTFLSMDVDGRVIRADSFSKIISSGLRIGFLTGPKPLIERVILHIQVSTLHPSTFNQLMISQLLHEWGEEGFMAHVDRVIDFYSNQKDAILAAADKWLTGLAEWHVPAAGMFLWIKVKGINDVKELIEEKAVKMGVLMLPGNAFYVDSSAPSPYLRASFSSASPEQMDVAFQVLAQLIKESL

[4] = biological target: Kynurenine/alpha-aminoadipate aminotransferase, mitochondrial (Rattus norvegicus) (UniProt Q64602); test: Ratio of Kinact to Ki for rat recombinant KAT2 using L-kynurenine as substrate; procedure, shortened: as §2
[5] = Fraction unbound in rat brain at 1 uM by equilibrium dialysis method; type: ADME, tissue-based
[6] = Ratio of free drug level in cerebrospinal fluid to brain in Sprague-Dawley rat at 10 mg/kg, sc after 0.25 hrs; type: ADME, organism-based; parameters: dose 10 mg/kg, route subcutaneous; conditions: in vivo
Procedure, shortened: (§3)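 Rat dosed 10 mg/kg sc; drug concentrations in plasma, brain and CSF measured at 0.25 h. Free plasma and free brain levels corrected using fraction unbound from rat plasma protein binding and brain binding assays. Exposure ratios taken from free plasma, free brain and CSF concentrations.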

[7] = test system: Rattus norvegicus; test: Reduction of […] level in freely moving Sprague-Dawley rat dialysates from prefrontal cortex at 10 mg/kg, sc after 20 hrs by microdialysis analysis; type: functional, organism-based; parameters: dose 10 mg/kg
Procedure, shortened: (§4)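 Freely moving rats given 10 mg/kg sc at time 0; KYNA in prefrontal cortex dialysates monitored over time by microdialysis; expressed as percent of each animal's basal KYNA, means ± SEM, n = 11–14 per group.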

[8] = biological target: T2, Kynurenine--oxoglutarate transaminase 1 (Homo sapiens, UniProt Q16773); test: Inhibition of human KAT1
T2 sequence (Q16773 whole entry): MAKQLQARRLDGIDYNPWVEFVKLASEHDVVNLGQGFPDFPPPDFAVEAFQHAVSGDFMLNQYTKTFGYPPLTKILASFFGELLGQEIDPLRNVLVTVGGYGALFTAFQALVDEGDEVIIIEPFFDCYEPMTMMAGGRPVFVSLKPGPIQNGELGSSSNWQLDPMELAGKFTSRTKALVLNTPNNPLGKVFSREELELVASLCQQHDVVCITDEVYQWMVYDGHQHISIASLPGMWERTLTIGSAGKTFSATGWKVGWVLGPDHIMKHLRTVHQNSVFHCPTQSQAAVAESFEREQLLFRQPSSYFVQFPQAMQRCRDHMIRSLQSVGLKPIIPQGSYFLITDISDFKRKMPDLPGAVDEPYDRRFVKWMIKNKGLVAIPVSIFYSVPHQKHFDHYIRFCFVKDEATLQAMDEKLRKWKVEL

[9] = Fraction unbound in rat plasma at 1 uM by equilibrium dialysis method; type: ADME, cell-free
[10] = Ratio of free drug level in plasma to brain in Sprague-Dawley rat at 10 mg/kg, sc after 0.25 hrs; type: ADME, organism-based; parameters: dose 10 mg/kg, route subcutaneous; conditions: in vivo; procedure, shortened: as §3
[11] = test system: Rattus norvegicus; test: Reduction of […] level in freely moving Sprague-Dawley rat dialysates from prefrontal cortex at 10 mg/kg, sc after 1 hr by microdialysis analysis relative to control; type: functional; parameters: scale not given: the % may be the effect or the level left; conditions: route subcutaneous; procedure, shortened: as §4
[12] = Drug level in Sprague-Dawley rat cerebrospinal fluid at 10 mg/kg, sc after 0.25 hrs; type: ADME, organism-based; parameters: dose 10 mg/kg, route subcutaneous; conditions: read-out: Drug uptake
Procedure, shortened: (§5)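 Rats dosed 10 mg/kg subcutaneously; drug levels measured in CSF and plasma/brain at 0.25 h post-dose; free levels derived using measured rat brain and plasma unbound fractions.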

[13] = biological target: Kynurenine--oxoglutarate transaminase 3 (Homo sapiens, UniProt Q6YP21); test: Inhibition of human KAT3
[14] = test system: Brain; test: Free brain concentration in Sprague-Dawley rat at 10 mg/kg, sc after 0.25 hrs; type: ADME, organism-based; parameters: dose 10 mg/kg, route subcutaneous; conditions: in vivo; procedure, shortened: as §5
[15] = Lipophilicity, log D of the compound; type: physicochemical; conditions: octanol/water
[16] = test system: Plasma; test: Free plasma concentration in Sprague-Dawley rat at 10 mg/kg, sc after 0.25 hrs; type: ADME, organism-based; parameters: dose 10 mg/kg, route subcutaneous; conditions: in vivo; procedure, shortened: as §5
[17] = Inhibition of human KAT4

Chain of Kynurenine/alpha-aminoadipate aminotransferase, mitochondrial (Rattus norvegicus) (Q64602 30-425 limits assumed): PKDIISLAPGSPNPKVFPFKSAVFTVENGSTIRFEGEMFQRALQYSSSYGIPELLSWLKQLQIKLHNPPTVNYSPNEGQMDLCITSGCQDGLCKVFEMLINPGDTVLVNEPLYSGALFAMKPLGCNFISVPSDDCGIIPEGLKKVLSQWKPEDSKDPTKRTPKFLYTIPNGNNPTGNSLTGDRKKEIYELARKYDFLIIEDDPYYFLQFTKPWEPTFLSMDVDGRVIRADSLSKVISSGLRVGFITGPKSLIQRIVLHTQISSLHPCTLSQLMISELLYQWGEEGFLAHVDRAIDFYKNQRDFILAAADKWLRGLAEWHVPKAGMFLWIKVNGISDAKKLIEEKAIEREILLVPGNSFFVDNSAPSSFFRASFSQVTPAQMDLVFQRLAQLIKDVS
Chain of Kynurenine/alpha-aminoadipate aminotransferase, mitochondrial (Rattus norvegicus, UniProt Q64602) (Q64602 whole entry): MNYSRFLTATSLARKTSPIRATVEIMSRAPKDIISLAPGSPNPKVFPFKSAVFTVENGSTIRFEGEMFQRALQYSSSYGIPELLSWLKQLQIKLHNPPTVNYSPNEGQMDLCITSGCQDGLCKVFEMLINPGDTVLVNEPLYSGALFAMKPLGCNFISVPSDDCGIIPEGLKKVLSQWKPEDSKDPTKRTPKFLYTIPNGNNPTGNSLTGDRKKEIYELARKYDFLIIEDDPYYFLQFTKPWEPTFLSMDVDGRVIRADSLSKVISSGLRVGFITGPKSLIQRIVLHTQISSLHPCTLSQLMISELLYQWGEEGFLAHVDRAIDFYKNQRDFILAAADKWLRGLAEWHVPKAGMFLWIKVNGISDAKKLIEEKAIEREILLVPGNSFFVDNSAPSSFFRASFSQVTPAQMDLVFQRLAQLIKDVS
Chain of Kynurenine--oxoglutarate transaminase 3 (Q6YP21 whole entry): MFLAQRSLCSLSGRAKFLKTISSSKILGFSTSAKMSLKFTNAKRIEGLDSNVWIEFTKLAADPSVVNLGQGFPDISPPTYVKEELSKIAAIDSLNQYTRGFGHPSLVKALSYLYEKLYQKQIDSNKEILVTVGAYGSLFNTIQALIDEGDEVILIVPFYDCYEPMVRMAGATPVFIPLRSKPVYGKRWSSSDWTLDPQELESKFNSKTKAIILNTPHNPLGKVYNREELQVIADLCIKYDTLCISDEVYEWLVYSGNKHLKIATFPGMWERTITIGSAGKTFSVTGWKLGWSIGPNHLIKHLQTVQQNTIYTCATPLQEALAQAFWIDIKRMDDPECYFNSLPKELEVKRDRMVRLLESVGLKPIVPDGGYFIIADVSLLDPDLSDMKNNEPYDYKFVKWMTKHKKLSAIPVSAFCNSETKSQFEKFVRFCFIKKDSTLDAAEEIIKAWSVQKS

Row | Compound | IC50 [1] [nM] | IC50 [2] [nM] | Ratio [3] [M⁻¹ s⁻¹] | Ratio [4] [M⁻¹ s⁻¹] | further results
1 | N[C@H]1Cc2cccc(C(F)(F)F)c2N(O)C1=O | > 6810 | 174 | 541 | – | –
2 | Cc1ccc2c(c1)N(O)C(=O)[C@@H](N)C2 | 368 | 37 | 33400 | 590 | –
3 | N[C@H]1Cc2ccccc2NC1=O | – | > 10000 | – | – | –
4 | COc1cccc2c1N(O)C(=O)[C@@H](N)C2 | > 10000 | 572 | 21.3 | – | –
5 | N[C@H]1Cc2ccccc2N(O)C1=O | 263 | 23 | 18500 | 573 | fraction unbound at 1 µM [5]: 0.393; Ratio [6]: 1.1; Activity [7]: inactive; IC50 [8]: 22000 nM; fraction unbound at 1 µM [9]: 0.893; Ratio [10]: 2.7; Activity [11]: 50%; concentration at 0.25 h [12]: 4.06 µM; IC50 [13]: 11000 nM; Drug uptake(free) [14]: 3.76 µM; logD [15]: -0.7; Cp(f) [16]: 10.2 µM; IC50 [17]: > 50000 nM
6 | Cc1ccc2c(c1)C[C@H](N)C(=O)N2O | 402 | 30 | 11900 | 167 | –
7 | N[C@H]1Cc2ccc(Cl)cc2N(O)C1=O | 118 | 29 | 28300 | 1170 | –
8 | Cc1cccc2c1C[C@H](N)C(=O)N2O | > 10000 | 319 | – | – | –
9 | COc1ccc2c(c1)N(O)C(=O)[C@@H](N)C2 | 137 | 22 | 31700 | 1840 | –
10 | CON1C(=O)[C@@H](N)Cc2ccccc21 | > 10000 | > 10000 | – | – | –
11 | N[C@H]1Cc2c(F)cccc2N(O)C1=O | 2060 | 45 | 6680 | – | –
12 | N[C@H]1Cc2cccc(F)c2N(O)C1=O | 631 | 40 | 5310 | 57 | –
13 | C[C@H]1c2ccccc2N(O)C(=O)[C@H]1N | > 1330 | – | – | – | –
14 | N[C@H]1Cc2c(cccc2C(F)(F)F)N(O)C1=O | > 10000 | > 10000 | – | – | –
15 | COc1cccc2c1C[C@H](N)C(=O)N2O | > 4920 | 179 | 1940 | – | –
16 | N[C@H]1Cc2cccc(Cl)c2N(O)C1=O | > 10000 | 252 | 42 | – | –
17 | N[C@@H]1Cc2ccccc2N(O)C1=O | 1170 | 219 | – | – | –
18 | CC1(N)Cc2ccccc2N(O)C1=O (configuration not stated) | > 10000 | > 10000 | – | – | –
19 | N[C@H]1Cc2c(Cl)cccc2N(O)C1=O | > 7970 | 349 | 9.5 | – | –
20 | N[C@H]1Cc2cc(C(F)(F)F)ccc2N(O)C1=O | 488 | 29 | 15300 | 102 | –
21 | N[C@H]1Cc2cc(Cl)ccc2N(O)C1=O | 258 | 36 | 19000 | 465 | –
22 | Cc1cccc2c1N(O)C(=O)[C@@H](N)C2 | > 10000 | 1050 | – | – | –

Source: ChEMBL document CHEMBL2046387, “Discovery of Brain-Penetrant, Irreversible Kynurenine Aminotransferase II Inhibitors for Schizophrenia” (ACS Med Chem Lett, 2012)
